# The source made the active and inactive calls. The calls are words filed in the database; no cut-off is given here.
# Key:
# [1] = Stability in human liver microsomes assessed as compound remaining after 60 mins; assay type: ADME, Microsome; details: read-out: Stability
# How it was run: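 Human liver microsomes incubated with compound for 60 minutes; value reported as % of compound remaining.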
# Mus musculus = test: Anti-inflammatory activity in C57BL/6 mouse model of IL23-induced dermatitis assessed as inhibition of ear swelling at 3 to 30 mg/kg, po administered once daily from day 1 to 11 and measured on days 1, 5, 8, 10, 12 post dose; assay type: functional, organism-based
# How it was run: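 IL-23 dermatitis: 250 ng recombinant mouse IL-23 in 20 μL PBS with 0.1% BSA injected intradermally into left ear of anesthetized mice on days 1, 3, 5, 8 and 10. Oral dosing at 3 and 30 mg/kg (vehicle 0.5% MC, 10 mL/kg) daily days 1–11. Left ear thickness measured by digital gauge on days 1, 5, 8, 10, 12; change from day 1 baseline.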
# Retinoid X receptor = molecular target: T1, Retinoid X receptor (Homo sapiens, UniProt P28702+P48443+P19793); test: Inhibition of GAL4-fused human RXR transcriptional activity expressed in CHOK1 cells after 2 days by luciferase reporter gene assay; assay type: cell-based
# T1 sequence (P28702 whole entry): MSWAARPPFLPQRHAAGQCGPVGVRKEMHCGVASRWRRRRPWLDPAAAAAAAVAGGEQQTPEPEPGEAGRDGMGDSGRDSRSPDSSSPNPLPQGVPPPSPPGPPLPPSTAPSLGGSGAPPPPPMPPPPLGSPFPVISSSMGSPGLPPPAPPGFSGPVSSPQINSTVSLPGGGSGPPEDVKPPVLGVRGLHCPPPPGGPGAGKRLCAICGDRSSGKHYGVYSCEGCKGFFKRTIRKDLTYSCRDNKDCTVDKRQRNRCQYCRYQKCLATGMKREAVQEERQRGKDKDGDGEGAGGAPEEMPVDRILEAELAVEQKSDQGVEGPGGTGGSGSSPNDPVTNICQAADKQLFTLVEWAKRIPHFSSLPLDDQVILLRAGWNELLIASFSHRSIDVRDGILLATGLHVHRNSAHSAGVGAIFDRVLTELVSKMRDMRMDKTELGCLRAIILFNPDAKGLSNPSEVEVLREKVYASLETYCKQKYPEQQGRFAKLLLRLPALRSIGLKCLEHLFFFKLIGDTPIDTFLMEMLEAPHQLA
# T1 sequence (P48443 whole entry): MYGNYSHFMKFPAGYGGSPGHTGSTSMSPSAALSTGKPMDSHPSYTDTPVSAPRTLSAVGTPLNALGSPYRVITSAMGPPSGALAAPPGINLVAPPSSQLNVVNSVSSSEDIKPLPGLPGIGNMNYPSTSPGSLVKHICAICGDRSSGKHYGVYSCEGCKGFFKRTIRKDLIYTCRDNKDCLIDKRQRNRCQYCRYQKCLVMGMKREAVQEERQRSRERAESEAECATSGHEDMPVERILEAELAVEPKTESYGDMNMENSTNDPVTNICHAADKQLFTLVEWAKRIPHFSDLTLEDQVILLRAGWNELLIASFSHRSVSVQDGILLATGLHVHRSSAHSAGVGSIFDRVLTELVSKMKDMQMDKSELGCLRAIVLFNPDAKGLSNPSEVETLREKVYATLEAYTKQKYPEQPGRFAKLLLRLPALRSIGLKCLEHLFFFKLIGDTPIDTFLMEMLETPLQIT
# T1 sequence (P19793 whole entry): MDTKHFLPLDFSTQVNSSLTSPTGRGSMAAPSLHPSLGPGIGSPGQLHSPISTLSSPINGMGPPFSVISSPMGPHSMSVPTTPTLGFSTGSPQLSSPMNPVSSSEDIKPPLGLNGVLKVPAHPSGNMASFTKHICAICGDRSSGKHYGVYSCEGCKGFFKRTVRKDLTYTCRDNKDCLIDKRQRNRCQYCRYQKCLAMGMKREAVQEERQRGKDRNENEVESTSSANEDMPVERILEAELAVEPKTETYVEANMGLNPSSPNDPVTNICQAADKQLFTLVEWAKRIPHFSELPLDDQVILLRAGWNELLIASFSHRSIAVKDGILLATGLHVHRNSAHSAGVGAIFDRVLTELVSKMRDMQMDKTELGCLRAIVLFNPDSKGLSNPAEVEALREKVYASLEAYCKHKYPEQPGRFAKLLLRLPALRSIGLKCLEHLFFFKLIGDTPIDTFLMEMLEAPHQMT
# [2] = molecular target: T2, Peroxisome proliferator-activated receptor delta (Homo sapiens, UniProt Q03181); test: Inhibition of GAL4-fused human PPARdelta transcriptional activity expressed in CHOK1 cells after 2 days by luciferase reporter gene assay; assay type: cell-based
# T2 sequence (Q03181 whole entry): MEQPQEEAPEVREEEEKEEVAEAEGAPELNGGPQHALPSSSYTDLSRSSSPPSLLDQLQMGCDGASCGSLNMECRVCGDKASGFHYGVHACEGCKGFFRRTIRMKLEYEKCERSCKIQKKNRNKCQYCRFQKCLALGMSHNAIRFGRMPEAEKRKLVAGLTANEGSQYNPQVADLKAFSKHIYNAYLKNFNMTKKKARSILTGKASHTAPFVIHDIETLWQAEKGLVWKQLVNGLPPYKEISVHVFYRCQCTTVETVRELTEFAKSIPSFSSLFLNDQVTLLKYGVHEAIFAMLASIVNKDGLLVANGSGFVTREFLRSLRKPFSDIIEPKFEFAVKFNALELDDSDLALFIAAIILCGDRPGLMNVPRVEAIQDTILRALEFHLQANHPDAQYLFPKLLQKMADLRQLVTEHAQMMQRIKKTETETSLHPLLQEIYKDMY
# Cytochrome P450 3A4 [3] = molecular target: T3, Cytochrome P450 3A4 (Homo sapiens, UniProt P08684); test: Time-dependent inhibition of human CYP3A4 using midazolam as substrate; assay type: ADME
# T3 sequence (P08684 whole entry): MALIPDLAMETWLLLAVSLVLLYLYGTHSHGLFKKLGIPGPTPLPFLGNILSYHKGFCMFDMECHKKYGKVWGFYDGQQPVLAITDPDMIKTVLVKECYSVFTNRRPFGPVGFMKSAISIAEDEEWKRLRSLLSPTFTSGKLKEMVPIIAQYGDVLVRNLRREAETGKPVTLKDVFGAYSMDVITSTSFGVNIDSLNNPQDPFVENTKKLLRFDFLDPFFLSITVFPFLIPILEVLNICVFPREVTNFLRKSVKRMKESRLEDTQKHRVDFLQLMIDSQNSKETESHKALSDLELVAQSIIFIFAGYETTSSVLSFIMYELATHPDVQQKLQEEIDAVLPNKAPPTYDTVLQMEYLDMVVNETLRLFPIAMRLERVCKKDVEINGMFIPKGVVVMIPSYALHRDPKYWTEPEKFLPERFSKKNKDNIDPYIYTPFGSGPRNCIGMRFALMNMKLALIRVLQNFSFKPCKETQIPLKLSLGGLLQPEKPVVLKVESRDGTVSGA
# Cytochrome P450 3A4 [4] = molecular target: T3, Cytochrome P450 3A4; test: Time-dependent inhibition of human CYP3A4 using testosterone as substrate; assay type: ADME
# Cytochrome P450 2C9 = Cytochrome P450 2C9 (Homo sapiens, UniProt P11712); test: Time-dependent inhibition of human CYP2C9; assay type: ADME
# Chain of Cytochrome P450 2C9 (P11712 whole entry): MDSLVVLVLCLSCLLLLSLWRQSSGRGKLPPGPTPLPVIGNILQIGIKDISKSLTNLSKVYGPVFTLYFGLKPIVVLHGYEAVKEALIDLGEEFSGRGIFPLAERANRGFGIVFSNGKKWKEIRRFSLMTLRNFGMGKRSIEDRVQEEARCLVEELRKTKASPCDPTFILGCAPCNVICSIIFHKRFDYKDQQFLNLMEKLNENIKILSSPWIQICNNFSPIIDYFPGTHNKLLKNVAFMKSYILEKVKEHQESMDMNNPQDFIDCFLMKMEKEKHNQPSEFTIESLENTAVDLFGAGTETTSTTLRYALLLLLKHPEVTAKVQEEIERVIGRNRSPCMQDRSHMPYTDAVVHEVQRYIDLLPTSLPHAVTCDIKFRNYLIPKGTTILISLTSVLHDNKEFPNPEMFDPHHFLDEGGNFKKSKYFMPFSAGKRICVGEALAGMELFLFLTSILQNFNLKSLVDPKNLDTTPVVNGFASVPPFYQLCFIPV
# Cytochrome P450 1A2 = molecular target: T4, Cytochrome P450 1A2 (Homo sapiens, UniProt P05177); test: Time-dependent inhibition of human CYP1A2; assay type: ADME
# T4 sequence (P05177 whole entry): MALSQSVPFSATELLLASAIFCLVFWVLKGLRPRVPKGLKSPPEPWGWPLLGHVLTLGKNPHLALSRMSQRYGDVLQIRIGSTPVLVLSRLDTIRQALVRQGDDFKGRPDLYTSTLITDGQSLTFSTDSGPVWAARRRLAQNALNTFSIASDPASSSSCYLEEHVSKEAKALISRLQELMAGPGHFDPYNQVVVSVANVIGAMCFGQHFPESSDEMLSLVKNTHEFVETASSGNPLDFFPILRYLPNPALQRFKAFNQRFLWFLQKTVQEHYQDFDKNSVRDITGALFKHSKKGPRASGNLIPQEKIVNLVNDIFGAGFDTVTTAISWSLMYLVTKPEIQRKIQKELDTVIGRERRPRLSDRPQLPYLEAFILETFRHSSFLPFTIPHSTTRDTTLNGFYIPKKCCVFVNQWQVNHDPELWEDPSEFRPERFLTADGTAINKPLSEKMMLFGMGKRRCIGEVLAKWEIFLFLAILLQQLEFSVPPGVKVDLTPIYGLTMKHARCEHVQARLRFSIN
# [5] = AUC in CD(SD) rat at 3 mg/kg, po; assay type: ADME, organism-based; details: in vivo
# [6] = Oral bioavailability in CD(SD) rat at 3 mg/kg; assay type: ADME, organism-based; details: in vivo
smiles,measurement,setting,value
CC(C)(C)Cc1cc(-c2onc([C@@H](CCC(=O)[O-])CC(=O)Nc3ccc(Cl)cc3Cl)c2C2CC2)no1.[Na+],remaining at 1 h,[1],96%
same,Activity,Mus musculus,Active
same,EC50,Retinoid X receptor,> 20 µM
same,EC50,[2],> 20 µM
same,IC50,Cytochrome P450 3A4 [3],> 50 µM
same,IC50,Cytochrome P450 3A4 [4],> 50 µM
same,IC50,Cytochrome P450 2C9,> 50 µM
same,IC50,Cytochrome P450 1A2,> 50 µM
same,AUC,[5],15 µM·h
same,bioavailability,[6],72%

# — ChEMBL document CHEMBL4480411, “Discovery of Second Generation RORγ Inhibitors Composed of an Azole Scaffold” (J Med Chem, 2019)
